Test results: ChEMBL document CHEMBL3108754, “Herbicidin congeners, undecose nucleosides from an organic extract of Streptomyces sp. L-9-10” (J Nat Prod, 2014)
The source made the active and inactive calls. The calls are words filed in the database; no cut-off is given here.

Assays:
[1] = tested on: Radical scavenging activity; experiment: Antioxidant activity assessed as DPPH radical scavenging activity; type: functional
[2] = Inhibition of TNF-alpha-induced NF-kappaB activity in HEK293 cells after 6 hrs by luciferase reporter gene assay; type: cell-based; details: Homo sapiens, HEK293, 6 h
Method in brief: (§1)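 Stable NF-κB luciferase reporter HEK293 cells were seeded at 20×10^3 cells/well in DMEM with 10% FBS, penicillin/streptomycin and 2 mM L-glutamine, grown 48 h, then given fresh medium and compounds. Cells were activated with human recombinant TNF-α at 2 ng/mL (0.14 nM) for 6 h, washed, lysed, and read by luciferase luminescence. Values are IC50 for inhibiting TNF-induced activity, or % inhibition at 50 μM.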

Streptomyces = experiment: Antimicrobial activity against Streptomyces 85E at 80 ug/disk after 30 hrs by hyphae formation inhibition assay; type: functional, organism-based
HEK293 [3] = experiment: Inhibition of TNF-alpha-induced NF-kappaB activity in HEK293 cells at 50 uM after 6 hrs by luciferase reporter gene assay; type: cell-based; details: Homo sapiens; method in brief: as §1
MCF7 = experiment: Cytotoxicity against human MCF7 cells; type: functional, cell-based
[4] = target: Nitric oxide synthase, inducible (Homo sapiens) (UniProt P35228); experiment: Inhibition of iNOS (unknown origin)
Sequence of Nitric oxide synthase, inducible (Homo sapiens) (P35228 whole entry): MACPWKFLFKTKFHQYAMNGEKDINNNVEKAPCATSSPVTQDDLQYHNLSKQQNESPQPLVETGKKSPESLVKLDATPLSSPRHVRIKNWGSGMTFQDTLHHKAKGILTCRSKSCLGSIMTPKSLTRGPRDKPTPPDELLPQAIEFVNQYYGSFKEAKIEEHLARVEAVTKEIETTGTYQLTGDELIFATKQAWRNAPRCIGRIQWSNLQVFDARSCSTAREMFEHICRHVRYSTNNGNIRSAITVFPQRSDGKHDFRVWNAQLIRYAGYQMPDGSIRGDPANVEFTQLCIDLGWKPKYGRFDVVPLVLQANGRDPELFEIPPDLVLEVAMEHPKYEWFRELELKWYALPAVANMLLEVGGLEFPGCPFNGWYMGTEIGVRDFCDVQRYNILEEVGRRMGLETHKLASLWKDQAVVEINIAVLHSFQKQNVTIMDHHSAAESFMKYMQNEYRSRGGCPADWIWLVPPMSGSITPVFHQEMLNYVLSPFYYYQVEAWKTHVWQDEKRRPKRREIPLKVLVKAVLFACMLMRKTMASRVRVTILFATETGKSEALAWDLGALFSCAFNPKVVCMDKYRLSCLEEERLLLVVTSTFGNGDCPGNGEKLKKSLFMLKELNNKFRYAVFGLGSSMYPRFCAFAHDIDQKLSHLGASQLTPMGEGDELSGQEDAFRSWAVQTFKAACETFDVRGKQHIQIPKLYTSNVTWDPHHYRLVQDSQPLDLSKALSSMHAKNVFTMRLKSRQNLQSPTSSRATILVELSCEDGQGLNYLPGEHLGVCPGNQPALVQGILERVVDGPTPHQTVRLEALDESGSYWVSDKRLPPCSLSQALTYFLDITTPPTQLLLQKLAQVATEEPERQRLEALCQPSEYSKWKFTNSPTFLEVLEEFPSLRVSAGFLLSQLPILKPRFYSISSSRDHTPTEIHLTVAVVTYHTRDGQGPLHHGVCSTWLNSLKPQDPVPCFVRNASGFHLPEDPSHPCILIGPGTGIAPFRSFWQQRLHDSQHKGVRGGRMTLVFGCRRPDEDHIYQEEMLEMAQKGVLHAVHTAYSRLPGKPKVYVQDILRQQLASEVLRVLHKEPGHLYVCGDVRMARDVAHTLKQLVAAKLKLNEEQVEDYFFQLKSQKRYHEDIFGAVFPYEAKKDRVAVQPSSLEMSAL

HEK293 [5] = experiment: Cytotoxicity against HEK293 cells; type: cell-based; details: Homo sapiens
Method in brief: (§2)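 HEK293 reporter cells were tested under the NF-κB assay conditions: TNF-α activation at 2 ng/mL and 6 h exposure to compounds. Values are cytotoxic IC50 or % survival at 50 μM.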

HEK293 [6] = experiment: Inhibition of TNF-alpha-induced NF-kappaB activity in HEK293 cells assessed as cell survival at 50 uM after 6 hrs by luciferase reporter gene assay; type: cell-based; details: Homo sapiens; method in brief: as §2
NF-kappaB = experiment: Selectivity ratio of IC50 for HEK293 cells to IC50 for NF-kappaB activity in HEK293 cells; type: ADME, cell-based; details: human, read-out: Ratio IC50
Method in brief: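 HEK293 (Panomic) cells stably carrying an NF-κB luciferase reporter, grown in DMEM with 10% FBS, penicillin/streptomycin and 2 mM L-glutamine, seeded at 20×10^3 per well, then left 48 h. Medium renewed, cells given a range of compound concentrations plus TNF-α at 2 ng/mL (0.14 nM) for 6 h. Lysates read by luciferase luminescence. Cytotoxicity IC50 run under the same conditions.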

Structure (SMILES) | Activity [1] | IC50 [2] | Activity (Streptomyces) | inhibition (HEK293 [3]) | Activity (MCF7) | inhibition [4] | IC50 (HEK293 [5]) | cell survival (HEK293 [6]) | selectivity ratio (NF-kappaB)
COC(=O)[C@H]1O[C@@H]2C[C@H]3O[C@@H](n4cnc5c(N)ncnc54)[C@H](OC)[C@H]3O[C@@]2(O)[C@H](O)[C@@H]1O | inactive | 3.2 µM | inactive | 92.2% | inactive | inactive | 43.7 µM | 53% | 
C/C=C(\C)C(=O)O[C@H]1[C@H](O)[C@@H](C(=O)OC)O[C@@H]2C[C@H]3O[C@@H](n4cnc5c(N)ncnc54)[C@H](OC)[C@H]3O[C@]21O | inactive | 0.5 µM | inactive | 83.4% | inactive | inactive | 2.3 µM | 59.8% | 
Cc1ccc(S(=O)(=O)/C=C/C#N)cc1 |  | 2 µM |  |  |  |  | 3.8 µM |  | 2
COC(=O)[C@@H]1CC(O)(O)[C@]2(O)O[C@@H]3[C@@H](OC)[C@H](n4cnc5c(N)ncnc54)O[C@@H]3C[C@H]2O1 | inactive | 2.4 µM | inactive | 96.2% | inactive | inactive | 13.7 µM | 45.1% | 
C/C=C(\C)C(=O)O[C@H]1[C@H](O)[C@@H](C(=O)OC)O[C@@H]2C[C@H]3O[C@@H](n4cnc5c(N)ncnc54)[C@H](O)[C@H]3O[C@]21O | inactive | 4.9 µM | inactive | 92.4% | inactive | inactive | 2.2 µM | 42.3% | 
COC(=O)[C@H]1O[C@@H]2C[C@H]3O[C@@H](n4cnc5c(N)ncnc54)[C@H](OC)[C@H]3O[C@@]2(O)[C@@H](O)[C@@H]1O | inactive | 2.9 µM | inactive | 94.2% | inactive | inactive | > 50 µM | 95.6% | 
Cc1ccc(S(=O)(=O)N[C@@H](Cc2ccccc2)C(=O)CCl)cc1 [TPCK] |  | 3.8 µM |  |  |  |  | 11.1 µM |  | 2
C/C=C(\CO)C(=O)O[C@H]1[C@H](O)[C@@H](C(=O)OC)O[C@@H]2C[C@H]3O[C@@H](n4cnc5c(N)ncnc54)[C@H](OC)[C@H]3O[C@]21O | inactive | 1.8 µM | inactive | 80.9% | inactive | inactive | 2.7 µM | 45.8% | 
